Results published in PMC9040061 (ACS infectious diseases, 2020).
Numbering of substitutions follows the chain as printed. In brackets after ≈: the same amount, converted by molar mass.

Legend:
[1] = tested on: UPPS-overexpressed E. coli BAS 849; test: In vivo growth inhibition assay on agar; format: cell-based, Escherichia coli; conditions: overexpression of EfaUPPS, SauUPPS and EcoUPPS; compound at 8 μg/mL; IPTG 0.5 mM
Procedure, shortened: (§1)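 E. coli BAS 849 carried pQE80L (T5 promoter) either empty or bearing the UPPS gene from E. faecalis ATCC 29212, S. aureus ATCC 29213 or E. coli DH5α. Cultures were spread on LB agar with ampicillin, IPTG and test compound, incubated overnight at 37 °C and scored for growth.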

[2] = target: recombinant E. faecalis UPPS (EfaUPPS) (Enterococcus faecalis, UniProt Q831K9); test: UPPS inhibition assay; format: biochemical; conditions: for IC50: EfaUPPS, enzyme-coupled fluorescence assay
normal E. coli species = test: MIC, microtiter broth dilution; format: cell-based, Escherichia coli
Procedure, shortened: (§2)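 MICs were measured by broth microdilution in LB broth against E. coli DH5α, BL21(DE3) and BAS 849, the last an outer-membrane-defective strain with raised permeability. Tetracycline and ampicillin served as reference antibiotics. Values are means of at least three biological replicates.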

[3] = tested on: E. coli BAS 849 transformed with the empty vector pQE80L; test: In vivo growth inhibition assay on agar; format: cell-based, Escherichia coli; conditions: compound at 8 μg/mL, IPTG 0.5 mM
Procedure, shortened: as §1

wild-type EfaUPPS = wild-type EfaUPPS (Enterococcus faecalis, UniProt Q831K9); test: Surface plasmon resonance binding assay; conditions: for Kd: read-out: equilibrium dissociation constant (KD), SPR, wild-type EfaUPPS, one-state binding model
Escherichia coli BAS 849 = test: MIC, microtiter broth dilution; format: cell-based; conditions: E. coli BAS 849, deficient outer-membrane structure
Procedure, shortened: as §2

E. coli 70S ribosome = test: In vitro translation inhibition assay; format: biochemical, Escherichia coli; conditions: read-out: IC50, in vitro translation, PURE system
[4] = target: recombinant E. coli UPPS (EcoUPPS) (Escherichia coli, UniProt P60472); format: biochemical
[5] = target: recombinant S. aureus UPPS (SauUPPS) (Staphylococcus aureus, UniProt P60477); test: UPPS inhibition assay; format: biochemical
EfaUPPS F73S mutant = EfaUPPS F73S mutant (Enterococcus faecalis, UniProt Q831K9, F79S); test: UPPS inhibition assay, mutant enzyme; format: biochemical
Procedure, shortened: (§3)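 Mutant E. faecalis UPPS was His-tagged in pET28a, expressed in E. coli BL21(DE3) (1 mM IPTG, 16 °C, 16 h) and purified by Ni-NTA and gel filtration. Assays ran 30 min at 37 °C in 100 mM Tris-HCl pH 7.5, 0.5 mM MgCl2, 50 mM KCl, 35 μM IPP, 5 μM FPP, 0.005% Triton X-100, and were EDTA-stopped. Released pyrophosphate was read by coupled fluorescence (316/456 nm). Mutant IC50 was compared with wild type; at least three biological replicates.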

EfaUPPS N31E mutant [6] = target: T1, EfaUPPS N31E mutant (Enterococcus faecalis, UniProt Q831K9, N37E); test: Surface plasmon resonance binding assay; conditions: SPR
T1 sequence (Q831K9 1-271 N37E): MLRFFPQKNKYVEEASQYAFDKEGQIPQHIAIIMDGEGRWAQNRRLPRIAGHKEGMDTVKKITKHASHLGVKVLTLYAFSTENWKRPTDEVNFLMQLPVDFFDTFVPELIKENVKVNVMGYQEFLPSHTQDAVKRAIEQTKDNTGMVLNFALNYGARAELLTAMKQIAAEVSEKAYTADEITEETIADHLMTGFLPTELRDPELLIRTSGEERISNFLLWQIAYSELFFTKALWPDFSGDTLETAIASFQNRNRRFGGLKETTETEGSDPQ
Procedure, shortened: (§4)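 Point mutants of E. faecalis UPPS were made by site-directed mutagenesis and purified like wild type (Ni-NTA, then gel filtration). Enzyme (50 μg/mL) was amine-coupled to a carboxymethyl dextran chip. Test compound (0.4–50 μM) in phosphate-buffered saline with 0.005% Tween-20, pH 7.8, was flowed at 25 μL/min: 1.5 min association, 2.5 min dissociation. Reference-cell signal was subtracted, and KD came from a 1:1 model.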

EfaUPPS R42A mutant = EfaUPPS R42A mutant (Enterococcus faecalis, UniProt Q831K9, R48A); test: UPPS inhibition assay, mutant enzyme; format: biochemical
Procedure, shortened: as §3

EfaUPPS S74T mutant = EfaUPPS S74T mutant (Enterococcus faecalis, UniProt Q831K9, S80T); test: UPPS inhibition assay, mutant enzyme; format: biochemical
Procedure, shortened: as §3

EfaUPPS W228A mutant = test: UPPS inhibition assay, mutant enzyme; format: biochemical, Enterococcus faecalis; conditions: W228A mutant versus wild-type EfaUPPS
Procedure, shortened: as §3

EfaUPPS M28W mutant [7] = target: T2, EfaUPPS M28W mutant (Enterococcus faecalis, UniProt Q831K9, M34W); test: Surface plasmon resonance binding assay; conditions: SPR
T2 sequence (Q831K9 1-271 M34W): T1 sequence (Q831K9 1-271 N37E) with M34W, E37N
Procedure, shortened: as §4

EfaUPPS D29A mutant = EfaUPPS D29A mutant (Enterococcus faecalis, UniProt Q831K9, D35A); test: UPPS inhibition assay, mutant enzyme; format: biochemical
Procedure, shortened: as §3

EfaUPPS N31F mutant = test: UPPS inhibition assay, mutant enzyme; format: biochemical, Enterococcus faecalis; conditions: N31F mutant versus wild-type EfaUPPS
Procedure, shortened: as §3

EfaUPPS N31E mutant [8] = target: T1, EfaUPPS N31E mutant; test: UPPS inhibition assay, mutant enzyme; format: biochemical; conditions: N31E mutant versus wild-type EfaUPPS
Procedure, shortened: as §3

EfaUPPS H46W mutant = test: UPPS inhibition assay, mutant enzyme; format: biochemical, Enterococcus faecalis; conditions: H46W mutant versus wild-type EfaUPPS
Procedure, shortened: as §3

EfaUPPS N31A mutant = EfaUPPS N31A mutant (Enterococcus faecalis, UniProt Q831K9, N37A); test: UPPS inhibition assay, mutant enzyme; format: biochemical
Procedure, shortened: as §3

EfaUPPS M28E mutant = test: UPPS inhibition assay, mutant enzyme; format: biochemical, Enterococcus faecalis; conditions: M28E mutant versus wild-type EfaUPPS
Procedure, shortened: as §3

EfaUPPS M28W mutant [9] = target: T2, EfaUPPS M28W mutant; test: UPPS inhibition assay, mutant enzyme; format: biochemical; conditions: M28W mutant versus wild-type EfaUPPS
Procedure, shortened: as §3

EfaUPPS M28A mutant = test: UPPS inhibition assay, mutant enzyme; format: biochemical, Enterococcus faecalis; conditions: M28A mutant versus wild-type EfaUPPS
Procedure, shortened: as §3

recombinant E. coli UPPS (EcoUPPS), sequence (P60472 whole entry): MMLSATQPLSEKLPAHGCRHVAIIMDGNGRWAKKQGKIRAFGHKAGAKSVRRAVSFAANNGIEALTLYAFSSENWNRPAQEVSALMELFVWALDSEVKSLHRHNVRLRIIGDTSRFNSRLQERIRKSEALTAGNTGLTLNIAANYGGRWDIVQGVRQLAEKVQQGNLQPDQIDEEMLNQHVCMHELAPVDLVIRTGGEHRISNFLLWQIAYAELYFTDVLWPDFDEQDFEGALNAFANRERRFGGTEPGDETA

## viridicatumtoxin B [VirB]
[1]
  growth of E. coli BAS 849: rescued the cell growth
[2]
  IC50: 58.1 nM
Normal E. coli species
  MIC: > 64 µg/mL
[3]
  growth of E. coli BAS 849: completely inhibited
wild-type EfaUPPS
  Kd: 11.5 µM
Escherichia coli BAS 849
  MIC: 8 µg/mL
E. coli 70S ribosome
  IC50: 600 µM

## CN(C)[C@@H]1C(O)=C(C(N)=O)C(=O)[C@@]2(O)C(O)=C3C(=O)c4c(O)cccc4[C@@](C)(O)[C@H]3C[C@@H]12 [Tet, tetracycline, reference compound]
[4]
  IC50 fold higher than that for VirA: 6 fold
[2]
  IC50 fold higher than that for VirA: 12 fold
wild-type EfaUPPS; EfaUPPS
  SPR binding signals: cannot detect any binding signals
[5]
  IC50 fold higher than that for VirA: 6 fold
E. coli 70S ribosome
  IC50: 15 µM

## COc1cc(O)c2c(O)c3c(c4c2c1[C@]1(C4)C(C)=CCCC1(C)C)[C@H](O)[C@@]1(O)CC(=O)C(C(N)=O)=C(O)[C@@]1(O)C3=O [VirA, viridicatumtoxin A]
EfaUPPS F73S mutant
  change of IC50 of mutant compared with wild-type enzyme: decreased IC50
EfaUPPS N31E mutant [6]
  Kd: 322 µM
  binding affinity decreased, fold, versus wild type: approximately 3 fold
EfaUPPS R42A mutant
  susceptibility of mutant compared with wild-type enzyme: more susceptible
[1]
  growth of E. coli BAS 849: rescued the cell growth
EfaUPPS S74T mutant
  change of IC50 of mutant compared with wild-type enzyme: decreased IC50
EfaUPPS W228A mutant
  IC50-MT/IC50-WT: 6.0
EfaUPPS M28W mutant [7]
  Kd: 9.8 µM
  binding affinity fold higher than the wild-type enzyme: about 12 fold
EfaUPPS D29A mutant
  susceptibility of mutant compared with wild-type enzyme: more susceptible
[4]; EcoUPPS
  IC50: 3.9 µM
[2]
  IC50: 1600 nM
Normal E. coli species
  MIC: > 64 µg/mL
EfaUPPS N31F mutant
  IC50-MT/IC50-WT: 10.7
EfaUPPS N31E mutant [8]
  IC50-MT/IC50-WT: 42.4
[3]
  growth of E. coli BAS 849: completely inhibited
EfaUPPS H46W mutant
  IC50-MT/IC50-WT: 4.5
EfaUPPS N31A mutant
  change of IC50 of mutant compared with wild-type enzyme: decreased IC50
EfaUPPS M28E mutant
  IC50-MT/IC50-WT: 123.3
wild-type EfaUPPS
  Kd: 123 µM
Escherichia coli BAS 849
  MIC: 8 µg/mL (≈ 14.1 µM)
[5]; SauUPPS
  IC50: 4.1 µM
EfaUPPS M28W mutant [9]
  IC50-MT/IC50-WT: 0.2
E. coli 70S ribosome
  IC50: 700 µM
EfaUPPS M28A mutant
  IC50-MT/IC50-WT: 0.5
